Screening data deposited in PubChem by several laboratories.
An excerpt weighted towards active compounds, which were near 1.7% of everything screened.
Vif imaging – inhibitors of HIV Vif | HEK293T cells, Vif self-association by quenched fluorescence, imaging, 24 h | inhibition, % at 7.49 µM | actives 0.35% (n = 340,000); in the data active means inhibition above about 50%, passing the limit was not always enough; inconclusive means no clear call, values can overlap the other calls; inactive means below about 31%
Runt-CBFb FRET – blocks binding of human RUNX1 Runt domain to CBFb | Q01196+Q13951 | Cerulean-Runt/Venus-CBFb FRET ratio 530/480, 1 h | inhibition, % at 20 µM | actives 0.46% (n = 220,000) | AID 1496;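 active means inhibition over about 50% at 20 µM in the single-dose screen, limit read from the data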
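Assay system: Cerulean-Runt domain / Medium: Tris 50 mM pH 7.5, KCl, K2SO4, 0.01% BSA / Timing: protein complex preformed 1 h, compound exposure 1 h, room temperature, dark / Measured by: FRET, excitation 422 nm, emission at 530 and 480 nm / Evaluation: loss of energy transfer signal / Control set: 5 µM unlabeled CBFb as full-inhibition high control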
RanGTP-Impb inh – inhibitors of RanGTP-importin-beta interaction, primary screen, biochemical, FRET, CFP-Ran, YFP-importin-beta, homogeneous | cell-free CFP-Ran/YFP-importin-beta FRET ratio | inhibition, % (test concentration not listed) | actives 1.1% (n = 300,000);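 active means more than half of the replicate wells show a fall in the fluorescence ratio signal beyond about 16%, limit read from the data, passing the limit was not always enough; inconclusive means exactly half of the replicate wells pass the set limit; inactive means fewer than half of replicates pass the limit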
Runt-SMMHC FRET – inhibitors of human RUNX1 Runt domain binding to CBFb-SMMHC; Q01196+Q13951; Cerulean-Runt/Venus-CBFb-SMMHC FRET ratio 530/480, 1 h; inhibition, % at 20 µM; actives 0.74% (n = 220,000);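 active means mean inhibition across duplicate retests at 20 µM reaching about 50%, limit read from the data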;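 further: inhibitors lower the FRET ratio by blocking Runt binding to CBFb-SMMHC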
Rce1 inhib – blocks yeast Ras-converting enzyme. Q03530. actives 0.27% (n = 290,000). yeast membranes, quenched prenylated peptide cleavage fluorescence. AID 2563. calls only;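 active means fall in fluorescence gain of 50% or more versus controls, with final raw signal at or below 3038400; inconclusive means same 50% fall but final raw signal above 3038400; inactive means fall in fluorescence gain under 50%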
Target sequence (Q03530 whole entry, looked up): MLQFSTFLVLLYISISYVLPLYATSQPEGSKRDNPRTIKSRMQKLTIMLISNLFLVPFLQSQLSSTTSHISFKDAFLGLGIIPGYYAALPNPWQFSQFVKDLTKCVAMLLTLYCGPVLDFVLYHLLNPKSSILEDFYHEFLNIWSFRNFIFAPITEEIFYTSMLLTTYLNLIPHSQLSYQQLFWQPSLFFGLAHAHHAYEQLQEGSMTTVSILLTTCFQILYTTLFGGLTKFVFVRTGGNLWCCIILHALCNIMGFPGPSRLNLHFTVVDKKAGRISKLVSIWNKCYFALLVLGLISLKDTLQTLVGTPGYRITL
Runt-CBFb TRFRET – Runt-CBFb binding inhibition | shares compounds with Runt-CBFb FRET | TR-FRET RUNX1 Runt domain-CBFb binding | inhibition, % at 20 µM | actives 20% (n = 480); in the data active means inhibition above about 40%
YIC FRET counter – counter-screen for RanGTP-importin-beta inhibitors: YIC FRET probe; shares compounds with RanGTP-Impb inh; Purified YIC probe, intramolecular FRET ratio YFP/CFP; IC50, µM; actives 40% (n = 1,000);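 active means fitted half-maximal inhibitory concentration no more than tenfold above the top dose tested; inconclusive means flat fit with 30 to 70% activity, or poor fit; inactive means half-maximal concentration beyond tenfold above the top dose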
Large screens that a line does not name were inactive (follow-up assays come after a bar, where shown).

Cc1cc2c3c([nH]c2cc1S(=O)(=O)NCc1ccc(CN2CCCCCC2)o1)CCCC3=O	none (no result: Runt-CBFb FRET, Runt-SMMHC FRET)
O=C(NC1CCCc2ccccc21)C1CCC(CNS(=O)(=O)c2cccc3nsnc23)CC1 (stereo unspecified)	Runt-CBFb FRET 83, RanGTP-Impb inh inconclusive | Runt-CBFb TRFRET inactive
Cc1cccn2c(=O)c3cc(C#N)c(=N)n(Cc4ccncc4)c3nc12	Runt-CBFb FRET 70, RanGTP-Impb inh 74, Runt-SMMHC FRET 130 (no result: Vif imaging) | Runt-CBFb TRFRET inactive
COc1ccc2[nH]c3c(N4CCc5ccccc5C4)ncnc3c2c1	none
Cc1c(NS(=O)(=O)c2cc(Br)cc3c2N(C(=O)C2CC2)CC3)c(=O)n(-c2ccccc2)n1C	none
CC1(C)Cc2c(sc(N)c2C#N)C(C)(C)N1	none
COc1cccc2c(=O)c(C(=O)NCCc3ccccc3)c[nH]c12	none (no result: Runt-CBFb FRET, RanGTP-Impb inh, Runt-SMMHC FRET, Rce1 inhib)
CCc1c(C)c2cc(Cl)c(O)c(CN3CCCCC3)c2oc1=O	Runt-CBFb FRET 85, RanGTP-Impb inh 22, Runt-SMMHC FRET 156, Rce1 inhib inconclusive | Runt-CBFb TRFRET inactive | YIC FRET counter 26
O=[N+]([O-])c1ccc(C2CC(c3ccccc3)=Nc3ccccc3S2)cc1 (stereo unspecified)	Runt-CBFb FRET 56 | Runt-CBFb TRFRET inactive
CNc1cc(C)c(C#N)c2nc3ccccc3n12	none (no result: Runt-CBFb FRET, Runt-SMMHC FRET)
COc1cccc(NC2=CC(=O)CC(C)(C)C2)c1	none
Cc1cc(NC(=O)CSc2nc3c(cc2C#N)CCC3)no1	none (no result: Runt-CBFb FRET, Runt-SMMHC FRET)
CCOc1ccc(Nc2c3ccccc3nc3ccccc23)cc1	Runt-CBFb FRET 60, RanGTP-Impb inh 54 | Runt-CBFb TRFRET 41 | YIC FRET counter inactive
O=C(CN1CCN(C(=O)c2ccco2)CC1)Nc1ccc(F)cc1F	Vif imaging inconclusive (no result: Runt-CBFb FRET, Runt-SMMHC FRET)
CC(=O)Nc1ccc(C2=CC(=O)CC(C)(C)C2)cc1	none (no result: Runt-CBFb FRET, RanGTP-Impb inh, Runt-SMMHC FRET, Rce1 inhib)
CCCn1nc(NC(=O)C2CCCO2)c2cc3cccc(C)c3nc21 (stereo unspecified)	Runt-CBFb FRET 62, RanGTP-Impb inh 68, Runt-SMMHC FRET 82 | Runt-CBFb TRFRET inactive
c1ccc(-c2csc(NNC3=NCCCCC3)n2)cc1	Runt-CBFb FRET 51 | Runt-CBFb TRFRET 44
N#Cc1c(-c2ccccc2)cc(-c2ccccc2)[nH]c1=O	none (no result: Runt-CBFb FRET, Runt-SMMHC FRET)
CN(C)c1cccc(C(=O)OCc2cc(=O)oc3cc(O)ccc23)c1	Runt-CBFb FRET 85, RanGTP-Impb inh inconclusive, Runt-SMMHC FRET 81 | Runt-CBFb TRFRET 52
CCc1ccc(S(=O)(=O)Nc2ccc(-c3nc4cccnc4s3)cc2)s1	Runt-CBFb FRET 80, RanGTP-Impb inh 40, Runt-SMMHC FRET 148 | Runt-CBFb TRFRET inactive | YIC FRET counter 9.7
Cc1ccc(C)c(N2CCN(C(=O)Cn3cccc3)CC2)c1	none
CN(C)CCN(C(=O)c1ccc2ccccc2c1)c1nc2c(F)cc(F)cc2s1	none (no result: Runt-CBFb FRET, Runt-SMMHC FRET)
COc1ccccc1-c1coc2c(CN3CCCC(C)C3)c(O)ccc2c1=O (stereo unspecified)	none (no result: Runt-CBFb FRET, Runt-SMMHC FRET)
Cc1ccc(Cn2c(SCCN3CCCCC3)nc3c2c(=O)[nH]c(=O)n3C)cc1	Runt-CBFb FRET 50 | Runt-CBFb TRFRET inactive
Fc1ccc(C2CC(c3ccco3)=Nc3ccccc3S2)cc1 (stereo unspecified)	Runt-CBFb FRET 51 | Runt-CBFb TRFRET inactive
COc1ccccc1-c1cc(-c2ccccc2)nc(SC(C(N)=O)c2ccccc2)c1C#N (stereo unspecified)	none
CCCn1c(SCC(=O)NCc2ccco2)nnc1-c1ccncc1	Runt-CBFb FRET 74 | Runt-CBFb TRFRET inactive
COC(=O)c1ccccc1N/C=C1\CCc2c(c(C)nn2-c2ccccn2)C1=O	Runt-CBFb FRET 54, RanGTP-Impb inh 36, Runt-SMMHC FRET 63 | Runt-CBFb TRFRET 51
Cn1c(=O)[nH]c(=O)c2c1nc(SCCN1CCCCC1)n2CCCc1ccccc1	Runt-CBFb FRET 52 (no result: RanGTP-Impb inh, Rce1 inhib) | Runt-CBFb TRFRET inactive
COc1cc2c(cc1N)-c1ccc(N)cc1C2	none (no result: Runt-CBFb FRET, RanGTP-Impb inh, Runt-SMMHC FRET, Rce1 inhib)
Cc1ccc(C2=NN(C(=O)CCC(=O)O)C(c3cccs3)C2)cc1 (stereo unspecified)	none
COCCN1C=C(C(=O)OC)C(c2cc(Br)c(OC)c(OC)c2)C(C(=O)OC)=C1	Runt-CBFb FRET 73, RanGTP-Impb inh 20, Runt-SMMHC FRET 142 | Runt-CBFb TRFRET inactive | YIC FRET counter 31
Cc1cc(O)ccc1N/C=C(\C#N)c1nc2ccccc2o1	Runt-CBFb FRET 53 | Runt-CBFb TRFRET inactive
Cc1cccc(NC(=O)C(CCC(N)=O)NC(=O)OCc2ccccc2)c1 (stereo unspecified)	none (no result: Runt-CBFb FRET, Runt-SMMHC FRET)
Cc1c(NS(=O)(=O)c2ccc3c(c2)CCN3C(=O)C2CC2)c(=O)n(-c2ccccc2)n1C	Runt-CBFb FRET 57 | Runt-CBFb TRFRET inactive
COC(=O)C1=CN(C)C=C(C(=O)OC)C1c1ccc(O)c(OC)c1	none
CC(C)(C)c1ccc(C(=O)NNC(=O)CCc2ccccc2)cc1	none (no result: Runt-CBFb FRET, Runt-SMMHC FRET)
CCCC(=O)Oc1ccc2c(C)cc(=O)oc2c1	RanGTP-Impb inh inconclusive
Cc1cc(N2C(=O)C=CC2=O)c([N+](=O)[O-])cc1C	Runt-CBFb FRET 53 (no result: RanGTP-Impb inh) | Runt-CBFb TRFRET inactive
COC(=O)c1ccc(C)c(NC(=O)COC(=O)C2CC3CCCC(C2)C3=O)c1 (stereo unspecified)	none (no result: Runt-CBFb FRET, Runt-SMMHC FRET)
NS(=O)(=O)c1ccc(NC(=S)NC2CCCC2)cc1	Runt-CBFb FRET 55 | Runt-CBFb TRFRET inactive
COC(=O)c1c(-c2ccsc2)sc2ccc(-c3cc(OC)c(OC)c(OC)c3)cc12	none (no result: Runt-CBFb FRET, RanGTP-Impb inh, Runt-SMMHC FRET, Rce1 inhib)
NN1C(=O)/C(=C\c2ccco2)SC1=S	none
CCOC(=O)C1(Cc2ccc(OC)cc2)CCN(C(=O)c2cncs2)CC1	Runt-CBFb FRET 54 (no result: Vif imaging) | Runt-CBFb TRFRET inactive
O=C1C2C3C=CC(C4CC34)C2C(=O)N1/N=C/c1ccc([N+](=O)[O-])s1 (stereo unspecified)	none
CC(C)Cc1nc2sc3c(c2c(=O)n1N)CC(C)(C)OC3	none
Cc1c(Cl)cc(C(C)C)c(O)c1CN1CCOCC1	none (no result: Runt-CBFb FRET, RanGTP-Impb inh, Runt-SMMHC FRET, Rce1 inhib)
CCN1C2=C(C(=O)CCC2)C(c2ccc(O)c(Br)c2)C2=C1CCCC2=O	Runt-CBFb FRET 54, RanGTP-Impb inh 35, Runt-SMMHC FRET 122 | Runt-CBFb TRFRET inactive | YIC FRET counter 8.4
COc1cc(OC)c(NC(=O)c2cncn2-c2ccc(F)cc2)cc1Cl	none (no result: Runt-CBFb FRET, Runt-SMMHC FRET, Rce1 inhib)
CN(CCC#N)C(=O)COC(=O)c1c2c(nc3ccccc13)/C(=C/c1ccco1)CC2	Runt-CBFb FRET 74 (no result: Runt-SMMHC FRET) | Runt-CBFb TRFRET 63
